Tn7 DDE FP = inhibitors of Tn7 peptide binding to human fibrin DD(E); P02675; FP displacement of FITC-Tn7 peptide from fibrin DD(E); 0% = median of compound wells per plate; inhibition, % at 8.3 µM; 370,000 tested, 0.13% active; AID 720508;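 active means inhibition above the mean of compounds falling within the control limits plus 3 SD of them, cut at about 14% in these data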;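 further: 0% = plate median of compound wells and 100% = 10 µM Aha-Tn7 peptide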
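Assay system: human fibrin DD(E). Input: DD(E) 2 µM final. Medium: Tris buffer with calcium and detergent, pH 7.8. Compound dosing: single point at 8.3 µM. Timing: 10 min plus 3 h, room temperature. Technique: fluorescence polarization of the labelled Tn7 tracer. Read-out: percent inhibition. Replicates: singlicate testing.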
DDE Tn6 FP inh = inhibitors of Tn6 peptide binding to human fibrin DD(E). 370,000 tested, 0.21% active. inhibition, % at 8.3 µM. P02675. Fibrin DD(E) TRITC-Tn6 fluorescence polarization displacement;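 active means inhibition above a per-campaign cutoff: mean of compounds within control limits plus 3 SD, cut at about 15% in these data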;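 further: 0% = median of all compound wells on the plate and 100% = blocking peptide control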
PLC-beta3 inh = blocks human PLC-beta3 enzyme activity | Q01970 | Purified PLC-beta3, fluorogenic substrate, fluorescence | inhibition, % at 12.2 µM | 370,000 tested, 0.18% active; in the data active means inhibition above about 11%;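 further: 0% = median of compound wells on plate and 100% = full blocker control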
NRP1-CendR mod = alters CendR peptide binding to human NRP-1 | O14786 | FAM-RPARPAR peptide binding to NRP-1, fluorescence polarization | inhibition, % at 25 µM | 360,000 tested, 0.85% active | AID 602438;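 active means inhibition or corrected inhibition above about 18%, plus a signal ratio from 0.5 to 1.5, limit read from the data, passing the limit was not always enough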
KLK7 zymogen act = activators of human kallikrein-7 zymogen; purified proKLK7, EDANS-DABCYL substrate fluorescence; 100% is mature enzyme control, 0% vehicle; activation, % at 7 µM; P49862; 370,000 tested, 0.9% active;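 active means activation above the mean of all tested compounds plus 3 SD, computed per campaign excluding outliers beyond control limits, cut at about 13% in these data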
Target sequence (P49862 whole entry, looked up): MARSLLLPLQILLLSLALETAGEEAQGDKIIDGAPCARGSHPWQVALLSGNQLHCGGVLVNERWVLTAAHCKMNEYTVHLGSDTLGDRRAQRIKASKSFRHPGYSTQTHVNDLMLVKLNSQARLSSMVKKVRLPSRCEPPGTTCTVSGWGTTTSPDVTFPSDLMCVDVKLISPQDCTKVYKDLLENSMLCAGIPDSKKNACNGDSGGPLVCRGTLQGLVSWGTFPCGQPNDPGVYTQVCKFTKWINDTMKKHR
PLC-gamma1 inh = inhibitors of human phospholipase C gamma1 | inhibition, % at 12.2 µM | purified PLC-gamma1, fluorogenic substrate, fluorescence | AID 720700 | 370,000 tested, 0.84% active | P19174; in the data active means inhibition above about 9.5%
Tn6 DDE ctr = counter-screen for inhibitors of Tn6 peptide binding to fibrin DD(E) | shares compounds with DDE Tn6 FP inh | TRITC-Tn6 fluorescence polarization displacement; 0% = median of compound wells, not DMSO | inhibition, % at 8.3 µM | 680 tested, 2% active | AID 720621;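 active means inhibition above the mean of test compounds lying between the control limits plus 3 SD of those, cut at about 14% in these data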;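 further: 0% = median of compound wells and 100% = wells with Aha-Tn7 blocking peptide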
DDE Tn6 confirm = DD(E)-Tn6 binding inhibition, FP confirmation. shares compounds with DDE Tn6 FP inh. FP displacement of TRITC-Tn6 peptide from DD(E); 0% = per-plate median of test wells. inhibition, % at 8.3 µM. AID 720631. 680 tested, 10% active;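 active means inhibition above the mean of compounds lying within the control limits plus 3 SD, cut at about 16% in these data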;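 further: 100% = high control wells holding a competing inhibitor peptide at 10 µM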
Starred values were filed as active, the others as inactive. This is a sample that favours compounds with a hit; in the whole collection about 3% have one here.

Screening Cc1cc(C(=O)COc2cc(F)ccc2[N+](=O)[O-])c(C)n1C1CC1 returned Tn7 DDE FP 6.0, DDE Tn6 FP inh 15.9*, PLC-beta3 inh -6.1, NRP1-CendR mod 6.1, KLK7 zymogen act 0.1, PLC-gamma1 inh -0.8, Tn6 DDE ctr 2.8 and DDE Tn6 confirm 1.3.
Screening CCCCCn1cc(CCC(=O)Nc2ccc(N(C)c3ccccn3)cc2)c2ccccc21 returned Tn7 DDE FP 2.5, DDE Tn6 FP inh -0.8, PLC-beta3 inh -35.9, KLK7 zymogen act -3.6 and PLC-gamma1 inh -29.7.
Screening O=S(=O)(N[C@H]1CCCC[C@@H]1N1CCOCC1)c1ccc(Cl)cc1 returned Tn7 DDE FP -6.3, DDE Tn6 FP inh -3.0, PLC-beta3 inh 0.5 and PLC-gamma1 inh 3.4.
`O=C(CN1C(=O)CCSc2ccccc21)Nc1ccc(F)cc1F` gave Tn7 DDE FP -2.4, DDE Tn6 FP inh -7.0, PLC-beta3 inh -0.4, KLK7 zymogen act 0.3 and PLC-gamma1 inh -0.6.
For Cc1nn(C)c(C)c1N1C(=O)c2cccc3c(N)ccc(c23)C1=O the results were Tn7 DDE FP 5.1, DDE Tn6 FP inh 19.4*, PLC-beta3 inh inactive, NRP1-CendR mod 121.4, KLK7 zymogen act 2.0, PLC-gamma1 inh inactive, Tn6 DDE ctr 11.8 and DDE Tn6 confirm 2.7.
Cc1ccc(-c2[nH]nc(N)c2N=Nc2cccc(Cl)c2C)cc1 was read as Tn7 DDE FP 6.3, DDE Tn6 FP inh 17.5*, PLC-beta3 inh 1.4, NRP1-CendR mod -7.8, KLK7 zymogen act 0.5, PLC-gamma1 inh 3.5, Tn6 DDE ctr 4.6 and DDE Tn6 confirm -0.3.
Screening Cc1nc2ccc(S(=O)(=O)NCC(=O)N(C)Cc3ccccc3Cl)cc2s1 returned Tn7 DDE FP 2.9, DDE Tn6 FP inh 4.5, PLC-beta3 inh -1.4, KLK7 zymogen act -0.5 and PLC-gamma1 inh 0.8.
CCOc1ccc(OCC)c(S(=O)(=O)n2cnc(C)c2)c1 was read as Tn7 DDE FP -3.7, DDE Tn6 FP inh 16.3*, PLC-beta3 inh -7.8, NRP1-CendR mod -2.3, KLK7 zymogen act 0.4, PLC-gamma1 inh 1.6, Tn6 DDE ctr -3.0 and DDE Tn6 confirm -7.6.
For CN(C(=O)COC(=O)c1ccccc1NC(=O)c1ccco1)C1CCS(=O)(=O)C1 (configuration not stated) the results were Tn7 DDE FP -4.5, DDE Tn6 FP inh 0.6, PLC-beta3 inh -0.1, NRP1-CendR mod 11.2, KLK7 zymogen act 0.2 and PLC-gamma1 inh -0.7.
CCCCN(CCCC)CCn1cnc2c([nH]c3ccc(OC)cc32)c1=O was read as Tn7 DDE FP -1.2, DDE Tn6 FP inh -0.1, PLC-beta3 inh -183.1, NRP1-CendR mod -8.5, KLK7 zymogen act 6.5 and PLC-gamma1 inh -149.1.
`COC(=O)c1ccc(Cn2c(C)c(C(=O)NCc3cccc(C(F)(F)F)c3)sc2=O)o1` gave Tn7 DDE FP 4.8, DDE Tn6 FP inh 17.3*, PLC-beta3 inh -0.7, NRP1-CendR mod 2.8, KLK7 zymogen act 0.3, PLC-gamma1 inh -1.0, Tn6 DDE ctr 4.7 and DDE Tn6 confirm -3.2.
Nc1ccc(C(=O)Nc2ccc3nc(-c4ccncc4)[nH]c3c2)cc1 was read as Tn7 DDE FP -4.2, DDE Tn6 FP inh -12.7, PLC-beta3 inh 0.1, NRP1-CendR mod -23.9, KLK7 zymogen act 0.3 and PLC-gamma1 inh -3.1.
Cc1ccc(NC(=O)Cc2nc(CCl)cs2)cc1 was read as Tn7 DDE FP 4.4, DDE Tn6 FP inh 15.4*, PLC-beta3 inh -4.8, NRP1-CendR mod -18.3, KLK7 zymogen act -0.3, PLC-gamma1 inh -9.3, Tn6 DDE ctr 3.4 and DDE Tn6 confirm 1.3.
`CCn1c(=S)[nH]c2ccccc21` gave Tn7 DDE FP -1.4, DDE Tn6 FP inh 16.0*, PLC-beta3 inh 7.2, NRP1-CendR mod 9.8, KLK7 zymogen act 0.5, PLC-gamma1 inh 4.3, Tn6 DDE ctr -4.5 and DDE Tn6 confirm -14.8.
